Test results published in ChEMBL document CHEMBL1212838, “Investigations on the 2-thiazolylhydrazyne scaffold: synthesis and molecular modeling of selective human monoamine oxidase inhibitors” (Bioorg Med Chem, 2010).

What was measured:
[1] = target: T1, Amine oxidase [flavin-containing] A (Homo sapiens, UniProt P21397); assay: Inhibition of human MAOA by fluorimetry
T1 sequence (P21397 whole entry): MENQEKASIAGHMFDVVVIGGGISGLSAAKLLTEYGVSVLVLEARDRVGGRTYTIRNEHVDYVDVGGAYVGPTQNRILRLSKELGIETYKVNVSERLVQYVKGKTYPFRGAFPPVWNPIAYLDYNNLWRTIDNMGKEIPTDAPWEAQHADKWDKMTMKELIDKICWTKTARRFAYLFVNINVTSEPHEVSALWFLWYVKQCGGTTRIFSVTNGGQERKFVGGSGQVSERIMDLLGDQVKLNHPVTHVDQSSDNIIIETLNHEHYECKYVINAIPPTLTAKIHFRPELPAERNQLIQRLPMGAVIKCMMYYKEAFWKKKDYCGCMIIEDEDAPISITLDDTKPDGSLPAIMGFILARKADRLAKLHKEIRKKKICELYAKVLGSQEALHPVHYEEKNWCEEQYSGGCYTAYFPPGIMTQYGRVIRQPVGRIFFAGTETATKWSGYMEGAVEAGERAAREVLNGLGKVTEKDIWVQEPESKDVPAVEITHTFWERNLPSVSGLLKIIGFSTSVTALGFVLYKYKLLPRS

[2] = target: T2, Amine oxidase [flavin-containing] B (Homo sapiens, UniProt P27338)
T2 sequence (P27338 whole entry): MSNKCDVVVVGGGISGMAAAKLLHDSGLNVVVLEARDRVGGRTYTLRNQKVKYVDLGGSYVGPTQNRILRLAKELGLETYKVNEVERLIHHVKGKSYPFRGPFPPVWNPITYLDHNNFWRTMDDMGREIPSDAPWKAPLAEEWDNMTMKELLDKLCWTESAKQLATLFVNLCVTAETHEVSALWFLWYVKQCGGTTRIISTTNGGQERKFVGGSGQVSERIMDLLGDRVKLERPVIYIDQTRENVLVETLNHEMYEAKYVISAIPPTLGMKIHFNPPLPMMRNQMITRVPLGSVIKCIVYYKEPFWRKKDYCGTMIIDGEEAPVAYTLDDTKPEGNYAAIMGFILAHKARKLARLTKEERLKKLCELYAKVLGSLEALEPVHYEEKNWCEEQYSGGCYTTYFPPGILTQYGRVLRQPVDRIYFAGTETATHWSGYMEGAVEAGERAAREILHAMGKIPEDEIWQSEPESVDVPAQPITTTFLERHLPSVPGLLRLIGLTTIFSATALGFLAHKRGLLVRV

Homo sapiens = species on record: Homo sapiens; assay: Selectivity index, ratio of IC50 for human recombinant MAOA to IC50 for human recombinant MAOB
[3] = target: T2, Amine oxidase [flavin-containing] B; assay: Inhibition of human MAOB at 100 uM by fluorimetry
In short: (§1)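 Recombinant human MAO-A or MAO-B, each at an amount set to oxidize 165 pmol p-tyramine/min, preincubated 15 min at 37 °C with compound in 0.05 M sodium phosphate pH 7.4. Reaction started with final 200 µM Amplex Red, 1 U/mL HRP and 1 mM p-tyramine. Resorufin fluorescence (ex 545, em 590 nm) read over 15 min at 37 °C; enzyme-free background subtracted.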

[4] = target: T1, Amine oxidase [flavin-containing] A; assay: Inhibition of human MAOA at 500 nM
In short: (§2)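 Reversibility test: hMAO-A or hMAO-B with compound was ultrafiltered on a 30 kDa membrane. Retained enzyme was resuspended in sodium phosphate buffer at 4 °C and recentrifuged, three centrifugations in all. An aliquot was then assayed fluorimetrically with p-tyramine/Amplex Red. Percent inhibition was computed for washed and unwashed samples against vehicle controls; n = 5.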

[5] = target: T1, Amine oxidase [flavin-containing] A; assay: Reversible inhibition of human MAOA at 500 nM by centrifugation-ultrafiltration method; in short: as §2
[6] = target: T2, Amine oxidase [flavin-containing] B; assay: Inhibition of human MAOB at 5 uM
[7] = target: T2, Amine oxidase [flavin-containing] B; assay: Inhibition of human MAOB at 5 nM by centrifugation-ultrafiltration method; in short: as §2
[8] = target: T1, Amine oxidase [flavin-containing] A; assay: Inhibition of human MAOA at 100 uM by fluorimetry; in short: as §1
[9] = target: T1, Amine oxidase [flavin-containing] A; assay: Inhibition of human MAOA at 100 nM
[10] = target: T1, Amine oxidase [flavin-containing] A; assay: Reversible inhibition of human MAOA at 100 uM by centrifugation-ultrafiltration method; in short: as §2
[11] = target: T2, Amine oxidase [flavin-containing] B; assay: Inhibition of human MAOB at 1 uM by fluorimetry

IC50 [1] | IC50 [2] | Ratio IC50 (Homo sapiens) | Structure (SMILES) | also measured
333 nM | 1680 nM | 0.2 | COc1cccc(-c2csc(N/N=C(\C)c3ccco3)n2)c1 | 
1380 nM |  |  | CCCCCC/C(C)=N/Nc1nc(-c2cccc(OC)c2)cs1 | inhibition at 100 µM [3]: 40%
455 nM | 3.81 nM | 119 | COc1cccc(-c2csc(N/N=C(\C)c3cccnc3)n2)c1 | inhibition at 0.5 µM [4]: 59.1%; inhibition at 0.5 µM [5]: 65.1%; inhibition at 5 µM [6]: 63.7%; inhibition at 0.005 µM [7]: 67.2%
1780 nM | 29.5 nM | 60 | COc1cccc(-c2csc(NN=C3CCCCCC3)n2)c1 | 
 |  |  | COc1cccc(-c2csc(N/N=C(\C)c3cccc4ccccc34)n2)c1 | inhibition at 100 µM [8]: 40%; inhibition (INH) ([3]; 100 µM): Not Active
 |  |  | O=C1Nc2ccccc2C1=O [ISATIN] | inhibition at 0.1 µM [9]: 40.3%; inhibition at 100 µM [8]: 40%; inhibition at 100 µM [10]: 12.1%
592 nM | 1060 nM | 0.56 | COc1cccc(-c2csc(NN=C3CCCC3)n2)c1 | 
679 nM | 72.7 nM | 9.3 | COc1cccc(-c2csc(N/N=C3\CCCC(C)C3)n2)c1 (configuration not stated) | 
1910 nM | 31.9 nM | 60 | COc1cccc(-c2csc(NN=C3CCCCC3)n2)c1 | 
5560 nM | 6970 nM | 0.8 | COc1cccc(-c2csc(N/N=C(\C)c3cc4ccccc4oc3=O)n2)c1 | 
 |  |  | O=C(NCCN1CCOCC1)c1ccc(Cl)cc1 [MOCLOBEMIDE] | IC50 [11]: Not Active
737 nM | 12.2 nM | 60 | COc1cccc(-c2csc(N/N=C3\CCCCC3C)n2)c1 (configuration not stated) | 
3710 nM | 116 nM | 32 | COc1cccc(-c2csc(N/N=C(\C)c3ccncc3)n2)c1 | 
636 nM | 551 nM | 1.15 | COc1cccc(-c2csc(N/N=C(\C)c3cccs3)n2)c1 | 
1310 nM | 871 nM | 1.5 | CCC/C(C)=N/Nc1nc(-c2cccc(OC)c2)cs1 | 
343 nM | 6780 nM | 0.051 | COc1cccc(-c2csc(N/N=C/c3ccco3)n2)c1 | 
1150 nM | 6720 nM | 0.17 | CCCCC/C(C)=N/Nc1nc(-c2cccc(OC)c2)cs1 | 
1450 nM | 231 nM | 6.3 | COc1cccc(-c2csc(N/N=C3\CCC(C)C3)n2)c1 (configuration not stated) | 
 |  |  | COc1cccc(-c2csc(N/N=C(\C)c3ccccn3)n2)c1 | inhibition at 100 µM [8]: 40%; inhibition at 100 µM [3]: 40%
749 nM | 35.5 nM | 21 | COc1cccc(-c2csc(NN=C3CCC(C)CC3)n2)c1 (configuration not stated) | 
4430 nM | 5070 nM | 0.87 | COc1cccc(-c2csc(NN=C(C)C)n2)c1 | 
698 nM | 1140 nM | 0.61 | COc1cccc(-c2csc(N/N=C/c3ccncc3)n2)c1 | 
3640 nM |  |  | COc1cccc(-c2csc(N/N=C/c3cccc4ccccc34)n2)c1 | inhibition at 100 µM [3]: 40%
824 nM | 772 nM | 1.1 | CCC(CC)=NNc1nc(-c2cccc(OC)c2)cs1 | 
414 nM | 800 nM | 0.52 | COc1cccc(-c2csc(N/N=C/c3c[nH]c4ccccc34)n2)c1 | 
836 nM | 26.6 nM | 31 | COc1cccc(-c2csc(N/N=C3\CCCC3C)n2)c1 (configuration not stated) | 
458 nM | 494 nM | 0.93 | COc1cccc(-c2csc(N/N=C/c3cccs3)n2)c1 | 
538 nM | 2910 nM | 0.18 | COc1cccc(-c2csc(N/N=C/c3cccnc3)n2)c1 | 
